Reference: ChEMBL document CHEMBL1136960, “Oxidation of carbidopa by tyrosinase and its effect on murine melanoma” (Bioorg Med Chem Lett, 2009)
Activity calls are given as the source filed them. No cut-off for these calls is given here.

Tests used:
B16-F10 [1] = assay: Cytotoxicity against mouse B16F10 cells at 250 uM after 48 hrs by MTT assay; format: functional, cell-based
In short: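 B16(F10) cells at 2 × 10³ per well in RPMI 1640 with 10% FBS, 37 °C, 5% CO₂. Compound added after 24 h in quadruplicate, with 250 µM among the tested concentrations, then incubated 48 h. MTT 0.5 mg/mL for 3 h, formazan dissolved in acid–isopropanol, read at 570 nm. Survival expressed as percent of initial absorbance.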

[2] = Cytotoxicity against mouse NIH/3T3 cells by MTT assay; format: cell-based; settings: nih3t3
In short: (§1)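 Control lines used: NIH3T3 (ATCC) and HECa10 (lymph node-derived). Cells seeded at 2 × 10³ per well in RPMI 1640 with 10% FBS, 37 °C, 5% CO₂. Compounds added after 24 h in quadruplicate (10–2000 µM, eleven concentrations), then 24 or 48 h exposure. MTT for 3 h, formazan dissolved in acid–isopropanol, A570. Survival is percent of initial absorbance.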

[3] = Cytotoxicity against mouse HECa10 cells by MTT assay; format: cell-based; in short: as §1
B16-F10 [4] = assay: Cytotoxicity against mouse B16F10 cells after 24 hrs by MTT assay; format: functional, cell-based
In short: (§2)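 B16(F10) murine melanoma cells seeded at 2 × 10³ per well in RPMI 1640 with 10% FBS, 37 °C, 5% CO₂. After 24 h, compounds added in quadruplicate at eleven concentrations (10–2000 µM), then incubated a further 24 or 48 h. MTT (0.5 mg/mL in PBS) for 3 h at 37 °C, formazan dissolved in acid–isopropanol, A570. Survival = absorbance at time t / initial absorbance × 100%.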

B16-F10 [5] = assay: Cytotoxicity against mouse B16F10 cells after 48 hrs by MTT assay; format: functional, cell-based; in short: as §2

## C[C@@](Cc1ccc(O)c(O)c1)(NN)C(=O)O.O [CARBIDOPA]
B16-F10 [1]
  Activity: Active
[2]
  Activity: Toxic
[3]
  Activity: Toxic

## CC(Cc1ccc(O)c(O)c1)C(=O)O (stereo unspecified)
B16-F10 [4]
  Activity: Dose-dependent effect
[2]
  Activity: Toxic
B16-F10 [5]
  Activity: Dose-dependent effect
[3]
  Activity: Toxic

## Cc1cc2cc(O)c(O)cc2nn1
B16-F10 [4]
  Activity: inactive
[2]
  Activity: Toxic
B16-F10 [5]
  Activity: Active
[3]
  Activity: Toxic
